# Experimental data reported in ChEMBL document CHEMBL4190239, “A novel structural class of coumarin-chalcone fibrates as PPARα/γ agonists with potent antioxidant activities: Design, synthesis, biological evaluation and molecular docking studies” (Eur J Med Chem, 2017).
# pEC50, pIC50: −log10 of the molar value.
# Assays:
# [1] = target: T1, Peroxisome proliferator-activated receptor alpha (Homo sapiens, UniProt Q07869); assay: Agonist activity at GAL4-fused PPARalpha LBD (unknown origin) expressed in HEK293 cells assessed as receptor transactivation after 18 hrs by dual luciferase reporter gene assay; format: cell-based; settings: for EC50: hek293; for pEC50: read-out: EC50
# T1 sequence (Q07869 whole entry): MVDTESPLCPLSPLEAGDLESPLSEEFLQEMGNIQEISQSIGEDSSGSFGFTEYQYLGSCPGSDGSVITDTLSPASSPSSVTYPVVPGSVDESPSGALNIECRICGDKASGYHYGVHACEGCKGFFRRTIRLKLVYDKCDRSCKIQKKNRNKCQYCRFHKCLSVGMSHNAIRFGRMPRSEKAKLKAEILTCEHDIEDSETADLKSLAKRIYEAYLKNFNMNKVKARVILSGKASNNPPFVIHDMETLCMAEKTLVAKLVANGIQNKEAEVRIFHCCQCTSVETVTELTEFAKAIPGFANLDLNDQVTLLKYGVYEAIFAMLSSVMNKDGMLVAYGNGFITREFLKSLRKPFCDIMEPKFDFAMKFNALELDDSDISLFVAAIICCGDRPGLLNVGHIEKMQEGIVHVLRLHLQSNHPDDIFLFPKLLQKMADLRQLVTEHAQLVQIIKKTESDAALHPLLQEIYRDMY
# [2] = target: T2, Peroxisome proliferator-activated receptor gamma (Homo sapiens, UniProt P37231); assay: Agonist activity at GAL4-fused PPARgamma LBD (unknown origin) expressed in HEK293 cells assessed as receptor transactivation after 18 hrs by dual luciferase reporter gene assay; format: cell-based; settings: for pEC50: read-out: EC50; for EC50: hek293
# T2 sequence (P37231 whole entry): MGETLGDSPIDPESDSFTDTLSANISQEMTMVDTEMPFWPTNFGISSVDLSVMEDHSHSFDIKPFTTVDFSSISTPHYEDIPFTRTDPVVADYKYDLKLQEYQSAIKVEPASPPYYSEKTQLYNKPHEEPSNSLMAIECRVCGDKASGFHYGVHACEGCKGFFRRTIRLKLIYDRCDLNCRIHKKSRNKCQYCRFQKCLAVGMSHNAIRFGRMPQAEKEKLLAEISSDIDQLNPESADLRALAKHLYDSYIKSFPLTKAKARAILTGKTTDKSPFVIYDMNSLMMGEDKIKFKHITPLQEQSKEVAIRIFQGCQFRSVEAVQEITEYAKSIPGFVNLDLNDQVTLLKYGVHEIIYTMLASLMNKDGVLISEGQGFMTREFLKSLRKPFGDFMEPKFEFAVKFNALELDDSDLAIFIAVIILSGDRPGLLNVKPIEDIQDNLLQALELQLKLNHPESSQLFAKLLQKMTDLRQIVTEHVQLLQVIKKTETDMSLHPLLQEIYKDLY
# [3] = Antioxidant activity assessed as ABTS radical scavenging activity after 30 mins; format: functional
# [4] = target: T3, Peroxisome proliferator-activated receptor gamma (Homo sapiens) (UniProt P37231); assay: Agonist activity at GAL4-fused PPARgamma LBD (unknown origin) expressed in HEK293 cells assessed as receptor transactivation at 10 uM after 18 hrs by dual luciferase reporter gene assay; format: cell-based
# T3 sequence (whole entry): T2 sequence (P37231 whole entry)
# Method in brief: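 HEK293 grown in DMEM/10% FBS to 70–80% confluence, plated, switched to FCS-free medium, transiently transfected per well with GAL4-PPARγLBD plasmid (30 ng), reporter (50 ng), renilla normalization vector (20 ng) and pGEM carrier (40 ng). Ligand added 8 h post-transfection for 18 h; firefly and renilla luciferase read by dual-luciferase kit; activation expressed as fold.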
Structure (SMILES),EC50 [1],pEC50 [2],pIC50 [3],pEC50 [1],fold change (FC) [4],EC50 [2]
CCOC(=O)C(C)(C)Oc1ccc(C(=O)c2cc3cc(C(C)(C)C)cc(C(C)(C)C)c3oc2=O)cc1,–,–,< 4.00,–,0.81,–
CC(C)(Oc1ccc(C(=O)c2cc3c(ccc4ccccc43)oc2=O)cc1)C(=O)O,Not Active,4.25,< 4.00,–,–,–
CCOC(=O)C(C)(C)Oc1ccc(C(=O)c2cc3cc(N)ccc3oc2=O)cc1,Not Active,–,< 4.00,–,–,Not Active
Cc1ccc2oc(=O)c(C(=O)c3ccc(OC(C)(C)C(=O)O)cc3)cc2c1,–,–,< 4.00,–,1.04,–
CCOC(=O)C(C)(C)Oc1ccc(C(=O)c2cc3c(ccc4ccccc43)oc2=O)cc1,–,–,< 4.00,–,0.83,–
CCOC(=O)C(C)(C)Oc1ccc(C(=O)c2cc3cc(F)ccc3oc2=O)cc1,Not Active,–,< 4.00,–,–,Not Active
CCOC(=O)C(C)(C)Oc1ccc(C(=O)c2cc3cc(OC)c(OC)cc3oc2=O)cc1,–,–,< 4.00,–,1.01,–

# Next, values leading:
EC50 [1],pEC50 [2],pIC50 [3],pEC50 [1],fold change (FC) [4],EC50 [2],Structure (SMILES)
Not Active,4.40,5.03,–,–,–,CCOC(=O)C(C)(C)Oc1ccc(C(=O)C2Cc3ccccc3OC2=O)cc1 (stereo not given)
–,5.44,< 4.00,4.96,–,–,CC(C)(Oc1ccc(C(=O)c2cc3ccccc3oc2=O)cc1)C(=O)O
–,5.28,< 4.00,4.90,–,–,CCOC(=O)C(C)(C)Oc1ccc(C(=O)c2cc3ccccc3oc2=O)cc1
–,–,< 4.00,–,0.95,–,CCOC(=O)C(C)(C)Oc1ccc(C(=O)c2cc3cc(Cl)ccc3oc2=O)cc1
–,–,4.99,–,0.8,–,CCOC(=O)C(C)(C)Oc1ccc(C(=O)C2Cc3cc(C)ccc3OC2=O)cc1 (stereo not given)
–,–,4.77,–,0.9,–,CCOC(=O)C(C)(C)Oc1ccc(C(=O)C2Cc3cc(OC)c(OC)cc3OC2=O)cc1 (stereo not given)
–,–,5.07,–,1.01,–,CCOC(=O)C(C)(C)Oc1ccc(C(=O)c2cc3cc(C)ccc3oc2=O)cc1
–,6.04,4.73,5.16,–,–,CCOC(=O)C(C)(C)Oc1ccc(C(=O)c2cc3cc([N+](=O)[O-])ccc3oc2=O)cc1
–,–,4.82,–,1.05,–,CCOC(=O)C(C)(C)Oc1ccc(C(=O)C2Cc3c(ccc4ccccc34)OC2=O)cc1 (stereo not given)
–,–,4.60,–,–,–,Cc1c(C)c2c(c(C)c1O)CCC(C)(C(=O)O)O2 (stereo not given) [TROLOX]
